Data set [1] in a line: Aqueous solubility of the compound at pH 3 using compound in amorphous solid form. As to conditions: buffer. The format is physicochemical.
The target in a further data set is P2Y purinoceptor 1 (Homo sapiens, UniProt P47900). The experiment in a line: Antagonist activity at P2Y1 receptor in washed human platelets assessed as 1 uM 2-methylthio-ADP-induced calcium flux by FLIPR assay. The data set is classed as functional. In general terms: Calcium assays in cells follow changes in intracellular calcium, usually with a dye or a luminescent sensor.

A short description of data set [2]: Metabolic stability in mouse liver microsomes assessed as compound remaining at 0.5 uM after 10 mins. As to conditions: read-out: Stability. The format is ADME. Summed up: (§1)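 Compound at 0.5 μM incubated 10 min with 1 mg/mL human, rat or mouse liver microsomes; percentage of parent remaining reported.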
The target in another data set is P2Y purinoceptor 2 (Homo sapiens, UniProt P41231). Description: Antagonist activity at P2Y2 receptor (unknown origin).
Data set [3] in a line: Antagonist activity at P2Y1 receptor in platelet-enriched rabbit plasma assessed as 10 uM ADP-induced platelet aggregation preincubated for 1 min followed by ADP induction measured at 5 mins by aggregometric analysis. The data set is classed as cell-free. As to conditions: Oryctolagus cuniculus.
A short description of data set [4]: Oral bioavailability in rat at 0.5 mg/kg by cassette dosing method. The format is ADME, organism-based. The settings on record: in vivo.
The test system of data set [5] is Oryctolagus cuniculus. The experiment in a line: Induction of bleeding time in rabbit model of electrically-induced carotid artery thrombosis administered 30 mins before electrical stimulation. As to conditions: in vivo, 0.5 h. The data set is classed as organism-based. Summed up:
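Rabbits received an iv bolus plus continuous infusion (0.003 + 0.01 up to 0.3 + 1 mg/kg + mg·kg−1·h−1), started 30 min before carotid electrical stimulation and maintained throughout. Vehicle was 10% DMAc/2.5% PVP-K12/1% Pluronic F-108/D5W. Bleeding time was recorded up to 20 min after cuticle incision and expressed as fold of vehicle; mean ± SEM, n = 5–8 per group.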

Data set [6] is described as follows: Volume of distribution at steady state in rat at 0.5 mg/kg by cassette dosing method. More on the design: dose 0.5 mg/kg. The format is ADME, organism-based. As to conditions: in vivo, read-out: Vdss.
A short description of data set [7]: Metabolic stability in human liver microsomes assessed as compound remaining at 0.5 uM after 10 mins. As to conditions: read-out: Stability. The data set is classed as ADME. In a few lines:
as §1
Background: Liver microsomes are vesicles of endoplasmic reticulum, rich in cytochrome P450 enzymes.

The target of a further data set is P2Y purinoceptor 12 (Homo sapiens, UniProt Q9H244). Description: Antagonist activity at P2Y12 receptor (unknown origin).
A short description of data set [8]: Metabolic stability in rat liver microsomes assessed as compound remaining at 0.5 uM after 10 mins. The format is ADME. The settings on record: read-out: Stability. In a few lines:
as §1

Data set [9] concerns Oryctolagus cuniculus. Description: Antithrombotic activity in rabbit model of electrically-induced carotid artery thrombosis assessed as reduction in thrombus formation dosed 30 mins before electrical stimulation. The data set is classed as functional, organism-based.
A further data set concerns the target hERG (KCNH2) (Homo sapiens, UniProt Q12809). The experiment in a line: Inhibition of human ERG at 1 uM by patch clamp assay.
A short description of data set [10]: Clearance in rat at 0.5 mg/kg by cassette dosing method. The data set is classed as ADME, organism-based. Further details: dose 0.5 mg/kg. The settings on record: in vivo.

Here are results for one molecule from ChEMBL document CHEMBL3352472, “Discovery of 4-aryl-7-hydroxyindoline-based P2Y1 antagonists as novel antiplatelet agents” (J Med Chem, 2014).

For orientation: solubility means how much of the substance goes into solution per volume. Broadly, the IC50 is the midpoint of a concentration-inhibition curve. For orientation: bioavailability means the share of a dose that reaches the circulation, judged against a reference dose that is usually intravenous. A high value points to much systemic uptake. Usually inhibition stands for the change of the read-out against control, counted positive when it falls. For orientation: clearance means a measure of how efficiently the substance is removed, as volume per time.

SMILES strings stand for the structures. Converted amounts (≈) assume the structure as drawn. The source made the active and inactive calls. The rule behind the calls is not given here. A value given as a limit tells only on which side of the number the result lay.

Sequence of P2Y purinoceptor 12 (Q9H244 whole entry): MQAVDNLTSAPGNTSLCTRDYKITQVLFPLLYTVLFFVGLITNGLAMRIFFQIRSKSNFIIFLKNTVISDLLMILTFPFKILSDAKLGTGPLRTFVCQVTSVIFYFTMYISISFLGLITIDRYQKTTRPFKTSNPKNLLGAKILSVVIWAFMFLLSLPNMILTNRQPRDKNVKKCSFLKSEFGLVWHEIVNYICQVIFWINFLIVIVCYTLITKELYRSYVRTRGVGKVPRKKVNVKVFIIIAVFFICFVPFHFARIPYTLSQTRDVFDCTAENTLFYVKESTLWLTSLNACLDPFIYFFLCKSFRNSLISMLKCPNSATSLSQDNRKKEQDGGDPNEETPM
Sequence of P2Y purinoceptor 1 (P47900 whole entry): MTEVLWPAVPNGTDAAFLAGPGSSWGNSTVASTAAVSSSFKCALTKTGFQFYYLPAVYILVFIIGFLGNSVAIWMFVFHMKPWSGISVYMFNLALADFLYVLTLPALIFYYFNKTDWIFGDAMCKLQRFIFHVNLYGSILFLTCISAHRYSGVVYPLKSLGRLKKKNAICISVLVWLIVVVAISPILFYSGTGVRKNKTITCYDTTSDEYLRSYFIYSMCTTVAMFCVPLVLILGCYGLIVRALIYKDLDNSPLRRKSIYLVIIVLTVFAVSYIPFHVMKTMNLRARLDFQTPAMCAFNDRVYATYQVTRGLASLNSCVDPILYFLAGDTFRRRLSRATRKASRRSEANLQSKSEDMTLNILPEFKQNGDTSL
Sequence of hERG (KCNH2) (Q12809 whole entry): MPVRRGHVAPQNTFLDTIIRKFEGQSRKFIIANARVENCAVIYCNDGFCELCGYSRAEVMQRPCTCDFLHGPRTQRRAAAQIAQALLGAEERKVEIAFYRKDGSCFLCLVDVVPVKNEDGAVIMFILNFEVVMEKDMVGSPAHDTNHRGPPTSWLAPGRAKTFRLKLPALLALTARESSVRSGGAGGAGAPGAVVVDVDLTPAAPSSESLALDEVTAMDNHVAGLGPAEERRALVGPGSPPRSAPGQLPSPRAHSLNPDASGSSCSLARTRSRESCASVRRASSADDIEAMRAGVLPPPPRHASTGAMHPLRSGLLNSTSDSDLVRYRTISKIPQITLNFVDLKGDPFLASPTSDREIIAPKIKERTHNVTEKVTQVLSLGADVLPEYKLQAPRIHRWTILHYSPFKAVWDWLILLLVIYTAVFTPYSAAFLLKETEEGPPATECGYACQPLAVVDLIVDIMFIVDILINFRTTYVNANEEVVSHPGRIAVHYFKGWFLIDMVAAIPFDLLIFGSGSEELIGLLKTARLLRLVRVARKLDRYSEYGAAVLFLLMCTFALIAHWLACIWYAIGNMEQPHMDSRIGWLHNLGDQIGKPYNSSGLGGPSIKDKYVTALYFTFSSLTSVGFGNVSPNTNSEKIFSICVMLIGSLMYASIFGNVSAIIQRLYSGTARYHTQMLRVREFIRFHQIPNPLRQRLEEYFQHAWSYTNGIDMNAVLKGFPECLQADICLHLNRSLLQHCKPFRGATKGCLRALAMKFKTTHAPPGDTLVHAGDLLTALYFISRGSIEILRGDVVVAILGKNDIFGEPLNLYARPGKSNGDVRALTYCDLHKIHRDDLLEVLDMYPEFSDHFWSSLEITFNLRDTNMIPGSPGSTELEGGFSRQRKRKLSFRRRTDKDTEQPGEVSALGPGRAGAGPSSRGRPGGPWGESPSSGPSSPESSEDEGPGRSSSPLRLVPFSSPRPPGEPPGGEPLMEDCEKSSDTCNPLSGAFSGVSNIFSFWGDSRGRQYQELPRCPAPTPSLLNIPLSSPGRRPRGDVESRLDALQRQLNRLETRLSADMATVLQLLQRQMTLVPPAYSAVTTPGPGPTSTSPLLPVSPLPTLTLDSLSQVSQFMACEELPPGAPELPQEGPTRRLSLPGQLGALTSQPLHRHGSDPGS
Sequence of P2Y purinoceptor 2 (P41231 whole entry): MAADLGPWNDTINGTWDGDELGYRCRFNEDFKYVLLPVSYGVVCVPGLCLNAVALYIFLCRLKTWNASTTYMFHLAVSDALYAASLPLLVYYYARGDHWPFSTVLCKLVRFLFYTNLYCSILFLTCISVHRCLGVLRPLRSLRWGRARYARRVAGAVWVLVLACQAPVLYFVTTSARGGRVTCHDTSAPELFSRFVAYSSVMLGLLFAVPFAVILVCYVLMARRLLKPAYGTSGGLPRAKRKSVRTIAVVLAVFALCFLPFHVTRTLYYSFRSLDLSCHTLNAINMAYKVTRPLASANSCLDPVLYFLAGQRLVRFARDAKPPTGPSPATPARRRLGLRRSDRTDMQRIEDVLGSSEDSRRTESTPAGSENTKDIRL

Consider `CC(C)(C)CN1CCC2(CC1)CN(c1ccccc1NC(=O)Nc1nc3ccc(Cl)nc3s1)c1c(O)cc(F)c(-c3ccc(F)cc3)c12`, for which the solubility in [1] came to 3 µg/mL (≈ 4.35 µM). In addition, the IC50 on P2Y purinoceptor 1 was 0.12 nM; on P2Y purinoceptor 2, over 10000 nM; in data set [3] it was 590 nM; against P2Y purinoceptor 12, over 10000 nM. Also, the remaining at 10 min, 0.5 µM came to 100% in [2], 100% in data set [7] and 93% in data set [8]. In data set [4], the bioavailability was 30%. Also, in the data set with Oryctolagus cuniculus [5], the Activity result was “Non-toxic”. Moreover, in data set [6], the Vd came to 2.1 L/kg. Moreover, in the data set on Oryctolagus cuniculus [9], the inhibition result is “Active”. For the same molecule, the inhibition at 1 µM against hERG (KCNH2) came out at 96%. Moreover, the clearance in [10] came out at 4 mL/min/kg.
